Source: ChEMBL document CHEMBL1154183, “Structure-based optimization of potent and selective inhibitors of the tyrosine kinase erythropoietin producing human hepatocellular carcinoma receptor B4 (EphB4)” (J Med Chem, 2009)

Tests used:
[1] = biological target: Vascular endothelial growth factor receptor 3 (Homo sapiens) (UniProt P35916); assay: Binding affinity to FLT4 assessed as percentage of kinase remaining bound to the bead at 1 uM by T7 phage display based binding assay
Procedure, shortened: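 Kinases expressed as T7 phage fusions (full-length for small kinases, catalytic domain for large). Phage mixed with an immobilized known kinase inhibitor on streptavidin magnetic beads plus test compound at a single 1 μM concentration. Ligand displacement from the ATP site was read by quantitative PCR as % kinase/phage still bead-bound versus DMSO control. Human kinases.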

[2] = biological target: Serine/threonine-protein kinase N2 (Homo sapiens) (UniProt Q16513); assay: Inhibition of PRK2 assessed as remaining enzyme activity at 1 uM relative to DMSO
Serine/threonine-protein kinase N2 (Homo sapiens), sequence (Q16513 whole entry, looked up): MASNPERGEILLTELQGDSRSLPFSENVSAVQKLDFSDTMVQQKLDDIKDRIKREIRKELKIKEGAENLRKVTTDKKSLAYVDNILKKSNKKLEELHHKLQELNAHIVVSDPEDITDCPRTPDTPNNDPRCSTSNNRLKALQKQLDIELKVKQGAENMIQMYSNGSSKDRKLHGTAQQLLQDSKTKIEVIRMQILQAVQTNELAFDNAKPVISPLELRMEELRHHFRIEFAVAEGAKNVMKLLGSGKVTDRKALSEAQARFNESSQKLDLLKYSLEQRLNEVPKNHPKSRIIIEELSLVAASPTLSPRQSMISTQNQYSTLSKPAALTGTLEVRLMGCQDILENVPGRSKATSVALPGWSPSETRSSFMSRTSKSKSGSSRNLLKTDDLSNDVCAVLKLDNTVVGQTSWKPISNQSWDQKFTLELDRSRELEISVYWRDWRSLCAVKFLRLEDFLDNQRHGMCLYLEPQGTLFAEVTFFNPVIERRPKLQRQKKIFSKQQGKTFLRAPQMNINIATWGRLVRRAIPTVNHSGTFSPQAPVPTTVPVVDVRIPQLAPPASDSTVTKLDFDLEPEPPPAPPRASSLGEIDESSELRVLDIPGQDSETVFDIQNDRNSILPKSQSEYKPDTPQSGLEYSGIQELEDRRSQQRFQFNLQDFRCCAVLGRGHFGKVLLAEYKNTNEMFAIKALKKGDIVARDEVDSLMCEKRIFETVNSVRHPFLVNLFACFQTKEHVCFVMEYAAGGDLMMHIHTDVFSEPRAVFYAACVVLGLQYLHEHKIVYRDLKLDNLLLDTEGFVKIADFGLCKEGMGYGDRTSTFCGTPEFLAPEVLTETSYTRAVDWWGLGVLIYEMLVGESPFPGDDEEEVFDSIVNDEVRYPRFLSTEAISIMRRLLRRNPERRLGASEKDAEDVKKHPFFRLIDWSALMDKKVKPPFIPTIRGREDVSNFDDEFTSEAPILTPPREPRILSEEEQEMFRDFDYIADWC

[3] = biological target: Mitogen-activated protein kinase 13 (Homo sapiens) (UniProt O15264); assay: Inhibition of p38delta assessed as remaining enzyme activity at 1 uM relative to DMSO
[4] = biological target: Tyrosine-protein kinase Lck (Homo sapiens) (UniProt P06239); assay: Inhibition of Lck assessed as remaining enzyme activity at 1 uM relative to DMSO
Procedure, shortened: (§1)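 Radiometric kinase assay run robotically at room temperature for 30 min. Contained 10 mM magnesium acetate and [γ-33P]ATP (800 cpm/pmol) at 5, 20 or 50 μM, chosen per kinase to be at or below its ATP Km. Reactions were started with MgATP, stopped with orthophosphoric acid and spotted onto P81 filters. Result is mean % activity of duplicates at one inhibitor concentration versus DMSO control.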

[5] = biological target: Mitogen-activated protein kinase kinase kinase 9 (Homo sapiens) (UniProt P80192); assay: Inhibition of MLK1 assessed as remaining enzyme activity at 1 uM relative to DMSO; procedure, shortened: as §1
Mitogen-activated protein kinase kinase kinase 9 (Homo sapiens), sequence (P80192 whole entry, looked up): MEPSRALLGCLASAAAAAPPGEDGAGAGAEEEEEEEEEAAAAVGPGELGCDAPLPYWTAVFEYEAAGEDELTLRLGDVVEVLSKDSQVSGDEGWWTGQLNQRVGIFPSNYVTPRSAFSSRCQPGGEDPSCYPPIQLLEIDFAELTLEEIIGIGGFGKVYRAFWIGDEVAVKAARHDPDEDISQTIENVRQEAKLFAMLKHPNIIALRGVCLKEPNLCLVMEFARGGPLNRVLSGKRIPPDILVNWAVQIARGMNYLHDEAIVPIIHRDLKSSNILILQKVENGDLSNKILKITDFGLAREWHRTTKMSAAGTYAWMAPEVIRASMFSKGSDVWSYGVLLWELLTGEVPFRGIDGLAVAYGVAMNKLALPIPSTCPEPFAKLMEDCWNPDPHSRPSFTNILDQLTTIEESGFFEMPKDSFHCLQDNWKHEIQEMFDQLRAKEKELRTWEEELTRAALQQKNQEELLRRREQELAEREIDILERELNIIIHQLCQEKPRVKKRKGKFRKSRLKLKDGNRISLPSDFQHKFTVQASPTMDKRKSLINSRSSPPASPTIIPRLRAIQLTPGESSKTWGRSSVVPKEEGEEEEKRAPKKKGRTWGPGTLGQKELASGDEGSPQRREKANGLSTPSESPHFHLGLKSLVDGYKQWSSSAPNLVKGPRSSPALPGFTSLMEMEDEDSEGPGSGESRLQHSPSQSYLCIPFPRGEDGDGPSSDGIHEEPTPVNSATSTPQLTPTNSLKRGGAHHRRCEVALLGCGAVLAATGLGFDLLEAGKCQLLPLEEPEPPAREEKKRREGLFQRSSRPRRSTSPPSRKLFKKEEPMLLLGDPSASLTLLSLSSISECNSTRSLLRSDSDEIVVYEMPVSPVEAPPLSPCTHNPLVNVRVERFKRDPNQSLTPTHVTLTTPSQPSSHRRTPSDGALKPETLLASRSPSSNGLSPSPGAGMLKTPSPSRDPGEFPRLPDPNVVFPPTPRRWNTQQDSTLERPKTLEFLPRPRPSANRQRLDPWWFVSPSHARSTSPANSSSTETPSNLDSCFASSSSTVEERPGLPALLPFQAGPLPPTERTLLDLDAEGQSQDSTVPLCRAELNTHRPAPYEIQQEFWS

[6] = biological target: Tyrosine-protein kinase FRK (Homo sapiens) (UniProt P42685); assay: Binding affinity to FRK assessed as percentage of kinase remaining bound to the bead at 1 uM by T7 phage display based binding assay
Procedure, shortened: (§2)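 Competition binding assay run by a contract lab. Each kinase was expressed as a fusion to T7 phage, full-length for small kinases and catalytic domain for large ones. Phage were mixed with an immobilized known kinase inhibitor on streptavidin magnetic beads and with test compound at a single 1 μM. Kinase/phage still bound to the beads was quantified by qPCR and expressed as % of DMSO control.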

[7] = biological target: MAP kinase-interacting serine/threonine-protein kinase 2 (Homo sapiens) (UniProt Q9HBH9); assay: Inhibition of MNK2 assessed as remaining enzyme activity at 1 uM relative to DMSO; procedure, shortened: as §1
MAP kinase-interacting serine/threonine-protein kinase 2 (Homo sapiens), sequence (Q9HBH9 whole entry, looked up): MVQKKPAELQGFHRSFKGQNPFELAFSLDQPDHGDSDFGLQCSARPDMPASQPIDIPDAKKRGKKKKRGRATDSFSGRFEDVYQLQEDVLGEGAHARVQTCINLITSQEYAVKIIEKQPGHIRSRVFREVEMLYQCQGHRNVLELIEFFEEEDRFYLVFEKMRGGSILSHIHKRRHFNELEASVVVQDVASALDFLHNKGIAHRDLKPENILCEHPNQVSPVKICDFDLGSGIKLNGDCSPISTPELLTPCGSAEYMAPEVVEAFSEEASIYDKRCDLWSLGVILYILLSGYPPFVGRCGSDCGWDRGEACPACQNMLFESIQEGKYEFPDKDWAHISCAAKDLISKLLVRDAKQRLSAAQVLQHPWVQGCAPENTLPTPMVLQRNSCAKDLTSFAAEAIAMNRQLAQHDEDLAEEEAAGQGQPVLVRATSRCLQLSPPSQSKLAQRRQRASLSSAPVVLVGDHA

[8] = biological target: MAP kinase-activated protein kinase 2 (Homo sapiens) (UniProt P49137); assay: Inhibition of MAPKAPK2 assessed as remaining enzyme activity at 1 uM relative to DMSO; procedure, shortened: as §1
[9] = biological target: Calcium/calmodulin-dependent protein kinase kinase 2 (Homo sapiens) (UniProt Q96RR4); assay: Inhibition of CAMKKbeta assessed as remaining enzyme activity at 1 uM relative to DMSO
Procedure, shortened: (§3)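 Dundee kinase panel, radiometric: [γ-33P]ATP (800 cpm/pmol) at 5, 20 or 50 μM, at or below each kinase's ATP Km; 10 mM magnesium acetate; robotic, room temperature, 30 min. Reactions started with MgATP, stopped with orthophosphoric acid, spotted onto P81 filters. Inhibitor tested at a single concentration; mean % activity of duplicates relative to DMSO control.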

[10] = biological target: Interleukin-1 receptor-associated kinase 4 (Homo sapiens) (UniProt Q9NWZ3); assay: Inhibition of IRAK4 assessed as remaining enzyme activity at 1 uM relative to DMSO; procedure, shortened: as §3
[11] = biological target: Serine/threonine-protein kinase PAK 5 (Homo sapiens) (UniProt Q9P286); assay: Inhibition of PAK5 assessed as remaining enzyme activity at 1 uM relative to DMSO; procedure, shortened: as §1
[12] = biological target: Epithelial discoidin domain-containing receptor 1 (Homo sapiens) (UniProt Q08345); assay: Binding affinity to DDR1 assessed as percentage of kinase remaining bound to the bead at 1 uM by T7 phage display based binding assay; procedure, shortened: as §2
Epithelial discoidin domain-containing receptor 1 (Homo sapiens), sequence (Q08345 whole entry, the tested form may be a part): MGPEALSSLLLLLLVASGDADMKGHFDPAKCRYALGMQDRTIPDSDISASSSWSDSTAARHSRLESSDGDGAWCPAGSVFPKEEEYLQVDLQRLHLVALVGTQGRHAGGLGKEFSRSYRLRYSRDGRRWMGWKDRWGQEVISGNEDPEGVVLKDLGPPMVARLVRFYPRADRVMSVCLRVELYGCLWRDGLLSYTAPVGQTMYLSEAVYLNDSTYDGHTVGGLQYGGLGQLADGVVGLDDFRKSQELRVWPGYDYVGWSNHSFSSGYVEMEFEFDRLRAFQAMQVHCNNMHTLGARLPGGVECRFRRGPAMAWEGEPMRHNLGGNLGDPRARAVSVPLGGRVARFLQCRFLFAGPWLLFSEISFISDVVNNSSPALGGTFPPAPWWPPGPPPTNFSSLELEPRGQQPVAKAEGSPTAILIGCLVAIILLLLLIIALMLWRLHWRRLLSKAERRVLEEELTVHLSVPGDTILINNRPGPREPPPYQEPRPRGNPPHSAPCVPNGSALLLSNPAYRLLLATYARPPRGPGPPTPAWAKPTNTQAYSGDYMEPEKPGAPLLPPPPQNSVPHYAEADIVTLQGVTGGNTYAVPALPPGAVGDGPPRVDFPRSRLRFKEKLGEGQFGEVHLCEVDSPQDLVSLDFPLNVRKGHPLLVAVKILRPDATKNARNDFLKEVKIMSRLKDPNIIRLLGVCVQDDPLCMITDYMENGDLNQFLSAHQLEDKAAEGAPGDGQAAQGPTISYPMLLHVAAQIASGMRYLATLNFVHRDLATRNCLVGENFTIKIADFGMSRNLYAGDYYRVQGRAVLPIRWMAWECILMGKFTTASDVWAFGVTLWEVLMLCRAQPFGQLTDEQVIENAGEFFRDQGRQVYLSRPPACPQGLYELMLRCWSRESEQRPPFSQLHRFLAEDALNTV

[13] = biological target: Serine/threonine-protein kinase 32C (Homo sapiens) (UniProt Q86UX6); assay: Binding affinity to YANK3 assessed as percentage of kinase remaining bound to the bead at 1 uM by T7 phage display based binding assay; procedure, shortened: as §2
[14] = biological target: Discoidin domain-containing receptor 2 (Homo sapiens) (UniProt Q16832); assay: Binding affinity to DDR2 assessed as percentage of kinase remaining bound to the bead at 1 uM by T7 phage display based binding assay; procedure, shortened: as §2
Discoidin domain-containing receptor 2 (Homo sapiens), sequence (Q16832 whole entry, the tested form may be a part): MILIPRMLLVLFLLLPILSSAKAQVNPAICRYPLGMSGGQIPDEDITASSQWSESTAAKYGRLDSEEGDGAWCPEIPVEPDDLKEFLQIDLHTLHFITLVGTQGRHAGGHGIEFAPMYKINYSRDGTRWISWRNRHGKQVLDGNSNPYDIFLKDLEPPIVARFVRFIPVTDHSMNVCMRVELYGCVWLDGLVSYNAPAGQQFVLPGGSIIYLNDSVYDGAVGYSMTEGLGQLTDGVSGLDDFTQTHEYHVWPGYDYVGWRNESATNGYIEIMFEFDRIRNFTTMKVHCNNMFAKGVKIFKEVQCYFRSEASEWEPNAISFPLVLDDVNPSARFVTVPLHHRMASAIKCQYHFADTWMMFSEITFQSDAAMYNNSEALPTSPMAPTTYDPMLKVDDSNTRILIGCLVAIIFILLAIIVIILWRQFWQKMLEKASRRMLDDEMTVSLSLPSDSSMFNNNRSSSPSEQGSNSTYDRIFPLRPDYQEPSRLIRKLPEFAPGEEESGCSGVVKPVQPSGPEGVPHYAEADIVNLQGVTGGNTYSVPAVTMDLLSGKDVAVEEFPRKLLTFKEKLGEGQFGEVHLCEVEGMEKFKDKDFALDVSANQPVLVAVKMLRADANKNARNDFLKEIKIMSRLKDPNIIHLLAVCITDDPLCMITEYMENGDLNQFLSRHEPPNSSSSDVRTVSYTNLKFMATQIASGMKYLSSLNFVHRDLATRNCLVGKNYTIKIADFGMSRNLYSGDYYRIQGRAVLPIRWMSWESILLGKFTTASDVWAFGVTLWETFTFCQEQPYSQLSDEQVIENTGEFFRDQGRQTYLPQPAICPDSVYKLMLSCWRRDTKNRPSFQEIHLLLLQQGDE

[15] = biological target: Tyrosine-protein kinase Fyn (Homo sapiens) (UniProt P06241); assay: Binding affinity to FYN assessed as percentage of kinase remaining bound to the bead at 1 uM by T7 phage display based binding assay; procedure, shortened: as §2
[16] = biological target: Tyrosine-protein kinase ABL2 (Homo sapiens) (UniProt P42684); assay: Binding affinity to ABL2 assessed as percentage of kinase remaining bound to the bead at 1 uM by T7 phage display based binding assay; procedure, shortened: as §2
[17] = biological target: Tyrosine-protein kinase Yes (Homo sapiens) (UniProt P07947); assay: Inhibition of YES1 assessed as remaining enzyme activity at 1 uM relative to DMSO
Tyrosine-protein kinase Yes (Homo sapiens), sequence (P07947 2-543 limits assumed): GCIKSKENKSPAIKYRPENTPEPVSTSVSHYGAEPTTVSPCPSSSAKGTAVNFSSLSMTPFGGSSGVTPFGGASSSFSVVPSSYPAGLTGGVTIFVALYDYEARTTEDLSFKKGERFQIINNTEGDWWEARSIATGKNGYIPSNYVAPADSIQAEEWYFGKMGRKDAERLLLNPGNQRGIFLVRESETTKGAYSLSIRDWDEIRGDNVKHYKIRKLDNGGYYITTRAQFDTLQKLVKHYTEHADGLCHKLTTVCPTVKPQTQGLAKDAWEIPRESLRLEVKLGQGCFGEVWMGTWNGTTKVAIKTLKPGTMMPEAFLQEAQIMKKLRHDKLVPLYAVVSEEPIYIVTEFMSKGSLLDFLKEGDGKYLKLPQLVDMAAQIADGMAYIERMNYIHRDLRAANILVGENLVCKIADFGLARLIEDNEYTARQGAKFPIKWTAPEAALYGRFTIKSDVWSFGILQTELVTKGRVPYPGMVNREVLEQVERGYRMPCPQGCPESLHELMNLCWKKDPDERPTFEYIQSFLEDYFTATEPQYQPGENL

[18] = biological target: Tyrosine-protein kinase Tec (Homo sapiens) (UniProt P42680); assay: Binding affinity to TEC assessed as percentage of kinase remaining bound to the bead at 1 uM by T7 phage display based binding assay; procedure, shortened: as §2
[19] = biological target: Glycogen synthase kinase-3 beta (Homo sapiens) (UniProt P49841); assay: Inhibition of GSK3-beta assessed as remaining enzyme activity at 3 uM relative to DMSO; procedure, shortened: as §3
[20] = biological target: Serine/threonine-protein kinase pim-2 (Homo sapiens) (UniProt Q9P1W9); assay: Inhibition of PIM2 assessed as remaining enzyme activity at 3 uM relative to DMSO; procedure, shortened: as §1
[21] = biological target: Ribosomal protein S6 kinase alpha-1 (Homo sapiens) (UniProt Q15418); assay: Inhibition of RSK1 assessed as remaining enzyme activity at 3 uM relative to DMSO
[22] = biological target: Misshapen-like kinase 1 (Homo sapiens) (UniProt Q8N4C8); assay: Inhibition of MINK1 assessed as remaining enzyme activity at 3 uM relative to DMSO; procedure, shortened: as §1
[23] = biological target: Receptor tyrosine-protein kinase erbB-4 (Homo sapiens) (UniProt Q15303); assay: Inhibition of HER4 assessed as remaining enzyme activity at 3 uM relative to DMSO; procedure, shortened: as §3
[24] = Inhibition of PKA assessed as remaining enzyme activity at 3 uM relative to DMSO; procedure, shortened: as §1
[25] = biological target: Inhibitor of nuclear factor kappa-B kinase subunit epsilon (Homo sapiens) (UniProt Q14164); assay: Inhibition of IKKepsilon assessed as remaining enzyme activity at 3 uM relative to DMSO; procedure, shortened: as §3
[26] = biological target: Fibroblast growth factor receptor 1 (Homo sapiens) (UniProt P11362); assay: Inhibition of FGF-R1 assessed as remaining enzyme activity at 3 uM relative to DMSO; procedure, shortened: as §3
[27] = biological target: Mitogen-activated protein kinase 12 (Homo sapiens) (UniProt P53778); assay: Inhibition of p38-gamma assessed as remaining enzyme activity at 3 uM relative to DMSO
[28] = biological target: Serine/threonine-protein kinase D1 (Homo sapiens) (UniProt Q15139); assay: Inhibition of PKD1 assessed as remaining enzyme activity at 3 uM relative to DMSO

## COc1ccccc1-n1c(-c2cc(O)ccc2C)cn2c3c(=O)[nH]c(=O)n(C)c3nc12
[1]
  Activity: 93%
[2]
  Activity: 93%
[3]
  Activity: 86%
[4]
  Activity: 0%
[5]
  Activity: 45%
[6]
  Activity: 0.3%
[7]
  Activity: 74%
[8]
  Activity: 90%
[9]
  Activity: 104%
[10]
  Activity: 82%
[11]
  Activity: 94%
[12]
  Activity: 1.4%
[13]
  Activity: 100%
[14]
  Activity: 21%
[15]
  Activity: 0.25%
[16]
  Activity: 0.75%
[17]
  Activity: 3%
[18]
  Activity: 100%

## COc1ccccc1-n1c(-c2ccccc2C)cn2c3c(=O)[nH]c(=O)n(C)c3nc12
[19]
  Activity: 102%
[20]
  Activity: 115%
[21]
  Activity: 83%
[22]
  Activity: 101%
[23]
  Activity: 45%
[24]
  Activity: 92%
[25]
  Activity: 101%
[26]
  Activity: 90%
[27]
  Activity: 92%
[28]
  Activity: 100%
